These results are taken from ChEMBL document CHEMBL5036324 (J Med Chem, 2021).

In data set [1] the target is T1, TLR7 and TLR8 (Homo sapiens) (UniProt Q9NYK1+Q9NR97). Nature of the data set: Agonist activity at human TLR7/8 expressed in human PBMC cells assessed as induction of TNF-alpha production at 0.1 to 32 ug/ml incubated for 12 hrs by multiplexed immunoassay. The format is cell-based. The settings on record: filed as agonist, dose 0.1-32 µg/ml. The method in brief: (§1)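 Healthy-volunteer PBMCs from a single donor were isolated by Ficoll−Hypaque gradient and plated at 2.0 × 10⁶ cells/mL. They were stimulated for 12 h with escalating compound concentrations. Supernatants were assayed in duplicate on a 41-analyte magnetic bead cytokine/chemokine panel read by Luminex. EC_max is the concentration giving maximal cytokine induction.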
T1 sequence (Q9NR97 whole entry, looked up): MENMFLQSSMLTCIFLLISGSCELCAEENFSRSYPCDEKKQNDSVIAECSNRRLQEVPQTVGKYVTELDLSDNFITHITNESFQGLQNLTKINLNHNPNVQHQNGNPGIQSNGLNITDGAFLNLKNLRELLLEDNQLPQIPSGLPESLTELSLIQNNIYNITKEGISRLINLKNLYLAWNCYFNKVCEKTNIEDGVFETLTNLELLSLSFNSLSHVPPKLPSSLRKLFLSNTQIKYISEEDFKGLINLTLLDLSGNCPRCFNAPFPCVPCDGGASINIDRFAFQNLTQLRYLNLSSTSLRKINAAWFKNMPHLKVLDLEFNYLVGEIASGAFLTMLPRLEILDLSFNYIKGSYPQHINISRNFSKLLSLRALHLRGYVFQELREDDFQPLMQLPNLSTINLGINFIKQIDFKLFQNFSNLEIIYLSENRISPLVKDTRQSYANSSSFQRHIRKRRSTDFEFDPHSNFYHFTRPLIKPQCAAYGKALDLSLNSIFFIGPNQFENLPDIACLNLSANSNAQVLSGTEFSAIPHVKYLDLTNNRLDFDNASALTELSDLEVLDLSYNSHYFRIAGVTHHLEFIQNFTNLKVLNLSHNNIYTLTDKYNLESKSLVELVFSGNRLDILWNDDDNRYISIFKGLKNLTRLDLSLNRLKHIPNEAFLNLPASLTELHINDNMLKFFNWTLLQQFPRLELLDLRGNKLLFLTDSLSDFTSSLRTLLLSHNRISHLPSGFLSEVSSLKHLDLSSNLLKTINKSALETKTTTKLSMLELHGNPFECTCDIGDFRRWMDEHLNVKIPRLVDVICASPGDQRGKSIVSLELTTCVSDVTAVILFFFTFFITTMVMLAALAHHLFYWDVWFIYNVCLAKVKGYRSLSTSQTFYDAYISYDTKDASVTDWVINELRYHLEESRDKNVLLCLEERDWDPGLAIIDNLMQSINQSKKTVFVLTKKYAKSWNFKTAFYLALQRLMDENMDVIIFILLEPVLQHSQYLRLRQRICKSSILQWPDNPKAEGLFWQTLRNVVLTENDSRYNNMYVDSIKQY
T1 sequence (Q9NYK1 whole entry, looked up): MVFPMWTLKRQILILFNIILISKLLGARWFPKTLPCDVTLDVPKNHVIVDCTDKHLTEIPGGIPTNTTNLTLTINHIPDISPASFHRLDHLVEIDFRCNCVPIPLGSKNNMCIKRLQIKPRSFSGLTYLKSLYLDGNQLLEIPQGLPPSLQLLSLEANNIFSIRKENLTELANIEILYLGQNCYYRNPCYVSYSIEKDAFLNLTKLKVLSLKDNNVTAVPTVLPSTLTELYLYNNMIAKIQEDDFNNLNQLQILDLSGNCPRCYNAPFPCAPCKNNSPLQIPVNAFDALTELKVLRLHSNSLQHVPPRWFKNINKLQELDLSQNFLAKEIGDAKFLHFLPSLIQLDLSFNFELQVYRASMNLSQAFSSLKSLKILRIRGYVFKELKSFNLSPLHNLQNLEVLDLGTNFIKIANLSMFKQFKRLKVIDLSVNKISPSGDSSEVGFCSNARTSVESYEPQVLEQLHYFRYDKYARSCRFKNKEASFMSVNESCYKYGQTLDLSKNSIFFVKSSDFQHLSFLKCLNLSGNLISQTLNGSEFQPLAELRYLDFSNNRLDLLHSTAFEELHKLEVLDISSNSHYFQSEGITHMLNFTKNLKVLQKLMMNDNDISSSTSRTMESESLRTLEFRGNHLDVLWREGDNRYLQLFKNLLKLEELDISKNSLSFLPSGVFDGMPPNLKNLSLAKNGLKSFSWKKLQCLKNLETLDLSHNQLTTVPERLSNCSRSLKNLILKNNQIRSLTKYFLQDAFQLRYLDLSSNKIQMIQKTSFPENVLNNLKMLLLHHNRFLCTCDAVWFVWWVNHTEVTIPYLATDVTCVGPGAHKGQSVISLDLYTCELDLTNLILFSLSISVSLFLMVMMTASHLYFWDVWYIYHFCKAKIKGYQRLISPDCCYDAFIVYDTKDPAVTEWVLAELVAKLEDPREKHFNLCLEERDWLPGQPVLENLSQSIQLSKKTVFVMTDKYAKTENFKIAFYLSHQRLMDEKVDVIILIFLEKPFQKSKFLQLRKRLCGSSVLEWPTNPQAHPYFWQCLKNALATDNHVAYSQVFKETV

Data set [2] is described as follows: Subacute toxicity in BALB/c mouse assessed as body weight loss at 1.73 g, ip administered as single dose. Format: organism-based. The settings on record: in vivo. The method in brief: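 Subacute study in BALB/c mice, with treated and control groups. Body weight was recorded every day. Spleens were weighed and photographed, and tissues were examined by H&E staining.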

For data set [3], the target named is T1, TLR7 and TLR8 (Homo sapiens). Nature of the data set: Agonist activity at human TLR7/8 expressed in human PBMC cells assessed as induction of IFN-alpha2 production at 0.1 to 32 ug/ml incubated for 12 hrs by multiplexed immunoassay. The format is cell-based. The note with it: filed as agonist, dose 0.1-32 µg/ml. The procedure, abridged: as §1
For data set [4], the system named is CT26. Kind of data set: Antitumor activity against mouse CT26 cells implanted in BALB/c mouse assessed as reduction in tumor volume at 25 ug, ip administered once a week in presence of anti-PD-1 antibodies and measured every 3 days for 23 days. The note with it: dose 25.0 µg, time 23.0 day. The format is functional, organism-based. The method in brief:
(§2)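 Subcutaneous CT26 tumours were grown in BALB/c mice, with cells cultured in DMEM/10% FBS. At a mean tumour size of 100 mm³, mice were randomised (n = 5/group). Agonist was given ip once weekly; anti-PD-1 or IgG isotype was given ip at 200 μg twice weekly. Tumour volume (V = 1/2ab²) was measured every 3 days. Mice were euthanised at 2000 mm³.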

For data set [5], the target named is T1, TLR7 and TLR8 (Homo sapiens). Nature of the data set: Agonist activity at human TLR7/8 expressed in human PBMC cells assessed as induction of IL-12 production at 0.1 to 32 ug/ml incubated for 12 hrs by multiplexed immunoassay. Format: cell-based. The note with it: filed as agonist, dose 0.1-32 µg/ml. The method in brief:
as §1

Data set [6] has the same target. Nature of the data set: Agonist activity at human TLR7/8 expressed in human PBMC cells assessed as induction of MIP-1alpha production at 0.1 to 32 ug/ml incubated for 12 hrs by multiplexed immunoassay. Format: cell-based. The note with it: filed as agonist, dose 0.1-32 µg/ml. The method in brief: as §1
For data set [7] the target is unchanged. Kind of data set: Agonist activity at human TLR7/8 expressed in human PBMC cells assessed as induction of IL-8 production at 0.1 to 32 ug/ml incubated for 12 hrs by multiplexed immunoassay. Format: cell-based. The settings on record: filed as agonist, dose 0.1-32 µg/ml. The procedure, abridged: as §1
Data set [8] shares this target. Nature of the data set: Agonist activity at human TLR7/8 expressed in human PBMC cells assessed as induction of INF-alpha regulated IP-10 production at 0.1 to 32 ug/ml incubated for 12 hrs by multiplexed immunoassay. Format: cell-based. The settings on record: filed as agonist, dose 0.1-32 µg/ml. The method in brief:
as §1

The next data set has as its target hERG (KCNH2) (Homo sapiens, UniProt Q12809). Nature of the data set: Inhibition of hERG expressed in HEK293 cells at 3 uM relative to control. The note with it: HEK293 cells expressing hERG. The format is cell-based.
Data set [9] has as its target T1, TLR7 and TLR8 (Homo sapiens). Kind of data set: Agonist activity at human TLR7/8 expressed in human PBMC cells assessed as induction of IL-12p40 production by measuring concentration required to induce maximal response incubated for 12 hrs by multiplexed immunoassay. The format is cell-based. The note with it: filed as agonist. The method in brief: as §1
Data set [10] has as its system CT26. Kind of data set: Antitumor activity against mouse CT26 cells implanted in BALB/c mouse assessed as reduction in tumor size at 25 ug, ip administered once a week in presence of anti-PD-1 antibodies and measured every 3 days for 23 days. The note with it: dose 25.0 µg, time 23.0 day. Format: functional, organism-based. The procedure, abridged: as §2
Data set [11] has as its system CT26. Nature of the data set: Antitumor immunity against mouse CT26 cells implanted in BALB/c mouse assessed as increase in M1 to M2 like TAM ratio at 25 ug, ip administered once a week for 23 days by flow cytometry analysis. Format: functional, organism-based. The note with it: dose 25.0 µg, time 23.0 day. The procedure, abridged: (§3)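 CT26-bearing BALB/c mice (n = 5) were treated ip once weekly with agonist, alone or with anti-PD-1 (200 μg, twice weekly). Tumours were harvested 23 days after implantation, enzymatically and mechanically dissociated into single cells, and stained for surface markers plus intracellular FoxP3 after fixation/permeabilisation. Cells were gated within CD45⁺ for CD11c⁺ DCs, CD11b⁺F4/80⁺MHCII⁺ (M1), CD206⁺ (M2), CD3/CD4/CD8, and CD4⁺CD25⁺FoxP3⁺ Treg, then analysed by flow cytometry.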

The test system of data set [12] is CT26. Kind of data set: Antitumor activity against mouse CT26 cells implanted in BALB/c mouse assessed as fold increase in infiltration of CD11c+ in tumor cells at 25 ug, ip administered once a week for 23 days by flow cytometry analysis relative to R848. Format: functional. The settings on record: dose 25 µg; time 23 day. The method in brief:
as §3

Data set [13] in a line: Toxicity in BALB/c mouse implanted with mouse CT26 cells assessed as decrease in body weight at 1.2 g, ip administered on day 4 in combination with anti-PD-1 antibodies measured after 4 days. The settings on record: in vivo, 96 h, time 4 day. The format is organism-based. The method in brief: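 CT26 subcutaneous tumor-bearing BALB/c mice (n = 5) were treated from 100 mm³ tumor volume. TLR7/8 agonist was given ip once weekly, alone or with anti-PD-1 antibody (200 μg ip, twice weekly). Body weight was tracked over the treatment period and reported as mean ± SEM.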

Data set [14] relates to CT26. Nature of the data set: Antitumor immunity against mouse CT26 cells implanted in BALB/c mouse assessed as increase in Teff/Treg ratio at 25 ug, ip administered once a week with anti-PD-1 antibody for 23 days by flow cytometry analysis. Format: functional, organism-based. The note with it: dose 25.0 µg, time 23.0 day. The method in brief: as §3
Data set [15] has as its target T1, TLR7 and TLR8 (Homo sapiens). Kind of data set: Agonist activity at human TLR7/8 expressed in human PBMC cells assessed as induction of IL-1beta production by measuring concentration required to induce maximal response incubated for 12 hrs by multiplexed immunoassay. Format: cell-based. The settings on record: filed as agonist. The procedure, abridged: as §1

For data set [16] the target is unchanged. Kind of data set: Agonist activity at human TLR7/8 expressed in human PBMC cells assessed as induction of MCP-1 production by measuring concentration required to induce maximal response incubated for 12 hrs by multiplexed immunoassay. The format is cell-based. The settings on record: filed as agonist. The method in brief: as §1
Data set [17] is described as follows: Toxicity in BALB/c mouse implanted with mouse CT26 cells assessed as decrease in body weight at 0.9 g, ip administered on day 4. Format: organism-based. The note with it: in vivo. The method in brief: (§4)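 CT26 cells were grown in DMEM with 10% FBS at 37 °C, 5% CO2, and implanted subcutaneously in BALB/c mice. At a mean tumor volume of 100 mm³, mice were randomized (n = 5 per group). The TLR7/8 agonist was given ip at 25 μg once weekly, with or without anti-PD-1 antibody at 200 μg ip twice weekly. Body weight was tracked over time.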

The target in data set [18] is T1, TLR7 and TLR8 (Homo sapiens). Nature of the data set: Agonist activity at human TLR7/8 expressed in human PBMC cells assessed as induction of INF-gamma production by measuring concentration required to induce maximal response incubated for 12 hrs by multiplexed immunoassay. Format: cell-based. The note with it: filed as agonist. The procedure, abridged:
as §1

The nature of data set [19]: Toxicity in BALB/c mouse implanted with mouse CT26 cells assessed as decrease in body weight at 1.2 g, ip administered on day 4 in combination with anti-PD-1 antibodies. The format is organism-based. The settings on record: in vivo. The method in brief: as §4
Data set [20] concerns CT26. Nature of the data set: Antitumor immunity against mouse CT26 cells implanted in BALB/c mouse assessed as increase in infiltration of CD8+ T cytotoxic lymphocytes at 25 ug, ip administered once a week for 23 days by flow cytometry analysis. Format: functional, organism-based. The settings on record: dose 25.0 µg, time 23.0 day. The procedure, abridged: as §3
The subject of data set [21] is CT26. Nature of the data set: Synergistic antitumor activity against mouse CT26 cells implanted in BALB/c mouse assessed as reduction in tumor size at 25 ug, ip administered once a week in presence of anti-PD-1 antibodies and measured every 3 days for 23 days. Format: functional, organism-based. The note with it: dose 25.0 µg, time 23.0 day.
For data set [22], the target named is T1, TLR7 and TLR8 (Homo sapiens). Kind of data set: Agonist activity at human TLR7/8 expressed in human PBMC cells assessed as induction of TNFalpha production by measuring concentration required to induce maximal response incubated for 12 hrs by multiplexed immunoassay. The format is cell-based. The settings on record: filed as agonist. The procedure, abridged:
as §1

The source made the active and inactive calls. No cut-off for these calls is given here.

Sequence of hERG (KCNH2) (Q12809 whole entry): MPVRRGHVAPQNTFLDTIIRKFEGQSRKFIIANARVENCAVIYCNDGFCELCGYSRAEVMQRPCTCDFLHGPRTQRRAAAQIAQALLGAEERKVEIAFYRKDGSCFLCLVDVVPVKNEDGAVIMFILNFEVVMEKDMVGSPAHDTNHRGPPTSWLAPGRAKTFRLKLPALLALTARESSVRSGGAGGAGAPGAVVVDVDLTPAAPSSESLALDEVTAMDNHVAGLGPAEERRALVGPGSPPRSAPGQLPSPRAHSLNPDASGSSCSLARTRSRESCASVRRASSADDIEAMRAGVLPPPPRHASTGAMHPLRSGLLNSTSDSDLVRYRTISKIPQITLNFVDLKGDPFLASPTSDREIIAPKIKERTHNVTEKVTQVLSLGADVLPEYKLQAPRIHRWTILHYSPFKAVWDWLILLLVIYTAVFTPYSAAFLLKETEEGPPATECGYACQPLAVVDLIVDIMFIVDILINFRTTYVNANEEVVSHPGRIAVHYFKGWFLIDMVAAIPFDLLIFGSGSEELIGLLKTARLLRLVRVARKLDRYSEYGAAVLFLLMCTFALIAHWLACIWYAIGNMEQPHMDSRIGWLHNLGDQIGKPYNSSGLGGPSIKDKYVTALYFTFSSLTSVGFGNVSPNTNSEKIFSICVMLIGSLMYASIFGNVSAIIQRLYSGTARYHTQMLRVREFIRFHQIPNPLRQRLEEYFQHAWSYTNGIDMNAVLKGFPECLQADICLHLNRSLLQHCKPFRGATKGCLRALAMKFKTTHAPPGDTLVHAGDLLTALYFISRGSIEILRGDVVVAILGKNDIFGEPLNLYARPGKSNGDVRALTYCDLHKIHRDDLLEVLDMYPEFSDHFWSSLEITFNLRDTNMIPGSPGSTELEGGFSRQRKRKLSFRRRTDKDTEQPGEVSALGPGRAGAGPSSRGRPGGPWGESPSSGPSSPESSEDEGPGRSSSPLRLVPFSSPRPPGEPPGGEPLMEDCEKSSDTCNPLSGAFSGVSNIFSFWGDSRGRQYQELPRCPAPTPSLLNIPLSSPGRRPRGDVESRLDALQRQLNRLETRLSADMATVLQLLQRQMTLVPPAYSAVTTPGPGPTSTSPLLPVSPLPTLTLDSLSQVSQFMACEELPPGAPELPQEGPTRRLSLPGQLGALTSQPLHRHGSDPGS

Take `COCCNc1nc(N)nc2ccc(Cc3ccc(CN(C)C)cc3)nc12`: the outcome (in [1]; in data set [3]; in the data set with CT26 [4]; in [5]; in data set [6]; in data set [7]) was Active. Further, in data set [8], the outcome was Active. Further, the Activity result in data set [2] is listed as “Toxic”.
Compound `CCCCNc1nc(N)nc2ccc(Cc3ccc(CN(C)C)cc3)nc12` displayed an inhibition at 3 µM on hERG (KCNH2) of 63.2%. Also, the ECmax in data set [9], in [15], in data set [16], in [18] and in data set [22] was 0.1 µg/mL in each case. Besides, the outcome with CT26 [10], with CT26 [11], in the data set with CT26 [14] and with CT26 [20] was Active. In addition, in the data set on CT26 [12], the “fold change (FC)” value worked out at 2. In addition, the results for the Activity entry in data set [13], in data set [17] and in [19] were “Non-Toxic”, “Toxic” and “Toxic”, respectively. In the data set on CT26 [21], the result was inactive.
